Test results taken from ChEMBL document CHEMBL1944574, “Inhibition of monoamine oxidase by selected C6-substituted chromone derivatives” (Eur J Med Chem, 2012).
pIC50: −log10 of the molar value.

Columns and labels:
Homo sapiens = species: Homo sapiens; assay: Selectivity index, ratio of IC50 for recombinant human monoamine oxidase A to IC50 for recombinant human monoamine oxidase B
[1] = molecular target: T1, Amine oxidase [flavin-containing] B (Homo sapiens, UniProt P27338); assay: Inhibition of recombinant human monoamine oxidase B expressed in insect microsomes using kynuramine as substrate after 20 mins by fluorescence spectrophotometry; parameters: species or system Microsome
T1 sequence (P27338 whole entry): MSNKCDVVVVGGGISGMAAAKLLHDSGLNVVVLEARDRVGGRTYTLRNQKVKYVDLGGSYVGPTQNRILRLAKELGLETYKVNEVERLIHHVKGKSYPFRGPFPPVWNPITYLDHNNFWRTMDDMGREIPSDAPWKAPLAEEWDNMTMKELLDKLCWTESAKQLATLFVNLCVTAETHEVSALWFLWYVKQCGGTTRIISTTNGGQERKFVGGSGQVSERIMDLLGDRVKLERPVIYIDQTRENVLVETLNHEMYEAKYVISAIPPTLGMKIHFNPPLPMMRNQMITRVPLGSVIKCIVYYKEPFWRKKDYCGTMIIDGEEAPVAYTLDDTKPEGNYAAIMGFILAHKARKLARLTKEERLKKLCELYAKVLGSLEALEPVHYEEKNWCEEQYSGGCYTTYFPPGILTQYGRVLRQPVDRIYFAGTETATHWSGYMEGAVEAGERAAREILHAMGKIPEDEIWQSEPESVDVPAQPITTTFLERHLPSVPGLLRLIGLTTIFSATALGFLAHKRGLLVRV
How it was run: (§1)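 Enzyme source: insect-cell microsomes with recombinant human MAO-A or MAO-B at 0.0075 mg protein/mL, with kynuramine as substrate. Six inhibitor concentrations (0–100 µM) spanned at least 3 log units. Incubation was 20 min at 37 °C, then stopped with 2 N NaOH. IC50 came from sigmoidal fits of initial rate versus log inhibitor, in triplicate, mean ± SD.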

[2] = molecular target: T2, Amine oxidase [flavin-containing] A (Homo sapiens, UniProt P21397); assay: Inhibition of recombinant human monoamine oxidase A expressed in insect microsomes using kynuramine as substrate after 20 mins by fluorescence spectrophotometry; parameters: species or system Microsome
T2 sequence (P21397 whole entry): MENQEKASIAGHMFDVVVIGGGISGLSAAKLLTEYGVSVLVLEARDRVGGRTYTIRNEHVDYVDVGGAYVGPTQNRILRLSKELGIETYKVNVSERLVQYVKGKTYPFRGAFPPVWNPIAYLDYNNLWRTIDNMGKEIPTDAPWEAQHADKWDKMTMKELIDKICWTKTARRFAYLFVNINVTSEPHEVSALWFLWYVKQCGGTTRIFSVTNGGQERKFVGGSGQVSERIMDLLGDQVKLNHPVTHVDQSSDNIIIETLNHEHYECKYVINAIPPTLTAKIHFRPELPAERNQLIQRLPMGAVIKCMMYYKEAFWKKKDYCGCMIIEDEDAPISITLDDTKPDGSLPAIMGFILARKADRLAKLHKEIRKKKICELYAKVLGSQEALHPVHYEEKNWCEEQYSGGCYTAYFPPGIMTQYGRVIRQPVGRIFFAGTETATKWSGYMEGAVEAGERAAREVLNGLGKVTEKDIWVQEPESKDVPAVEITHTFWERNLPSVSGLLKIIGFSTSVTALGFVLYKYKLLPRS
How it was run: as §1, with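 “substrate. Buffer was potassium phosphate 100 mM, pH 7.4, made isotonic with 20.2 mM KCl.” for “substrate.”, “NaOH. 4-Hydroxyquinoline was read by fluorescence ([…] nm as printed) against a 0.047–1.56 µM standard curve.” for “NaOH.”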

[3] = molecular target: T1, Amine oxidase [flavin-containing] B; assay: Competitive inhibition of recombinant human monoamine oxidase B at 0.064 uM preincubated for 15 to 60 mins before kynuramine substrate addition measured after 15 mins by Lineweaver-Burk plot analysis; details: 0.25 h
[4] = molecular target: T2, Amine oxidase [flavin-containing] A; assay: Competitive inhibition of recombinant human monoamine oxidase A at 0.190 uM preincubated for 15 to 60 mins before kynuramine substrate addition measured after 15 mins; details: 0.25 h, 0.19 µM

O=c1ccoc2ccc(OCCc3ccc(Br)cc3)cc12
Ratio IC50 (Homo sapiens): 18
pIC50 [1]: 7.57
pIC50 [2]: 6.32

O=c1ccoc2ccc(OCc3ccc(C(F)(F)F)cc3)cc12
Ratio IC50 (Homo sapiens): 440
pIC50 [1]: 8.70
pIC50 [2]: 6.06

O=c1ccoc2ccc(OCc3cccc(F)c3)cc12
Ratio IC50 (Homo sapiens): 95
pIC50 [1]: 7.89
pIC50 [2]: 5.91

O=c1ccoc2ccc(OCc3ccc(Cl)cc3)cc12
pIC50 [2]: 6.97

O=c1ccoc2ccc(OCCCc3ccccc3)cc12
Ratio IC50 (Homo sapiens): 34
pIC50 [1]: 7.24
pIC50 [2]: 5.72

O=c1ccoc2ccc(OCc3ccc(F)cc3)cc12
pIC50 [2]: 6.49

O=c1ccoc2ccc(OCc3ccc(Br)cc3)cc12
inhibition (INH) [3]: Active
Ratio IC50 (Homo sapiens): 29
inhibition (INH) [4]: Active
pIC50 [1]: 8.48
pIC50 [2]: 7.02

Cc1ccc(COc2ccc3occc(=O)c3c2)cc1
Ratio IC50 (Homo sapiens): 582
pIC50 [1]: 8.22
pIC50 [2]: 5.46

O=c1ccoc2ccc(OCCc3ccccc3)cc12
Ratio IC50 (Homo sapiens): 149
pIC50 [1]: 7.68
pIC50 [2]: 5.51

Cc1cccc(COc2ccc3occc(=O)c3c2)c1
Ratio IC50 (Homo sapiens): 59
pIC50 [1]: 7.72
pIC50 [2]: 5.95

N#Cc1cccc(COc2ccc3occc(=O)c3c2)c1
Ratio IC50 (Homo sapiens): 3
pIC50 [1]: 7.12
pIC50 [2]: 6.59

O=c1ccoc2ccc(OCc3cccc(Cl)c3)cc12
Ratio IC50 (Homo sapiens): 118
pIC50 [1]: 8.44
pIC50 [2]: 6.37

O=c1ccoc2ccc(OCc3ccccc3)cc12
Ratio IC50 (Homo sapiens): 62
pIC50 [1]: 7.28
pIC50 [2]: 5.48

N#Cc1ccc(COc2ccc3occc(=O)c3c2)cc1
Ratio IC50 (Homo sapiens): 8
pIC50 [1]: 7.66
pIC50 [2]: 6.76

O=c1ccoc2ccc(OCc3cccc(Br)c3)cc12
Ratio IC50 (Homo sapiens): 193
pIC50 [1]: 8.70
pIC50 [2]: 6.41
